We go through 41 compounds from ChEMBL document CHEMBL5038583, “Highly Potent and Selective Butyrylcholinesterase Inhibitors for Cognitive Improvement and Neuroprotection” (J Med Chem, 2021).

Each structure is given as a SMILES string. pIC50: −log10 of the molar value. Some results are limits rather than exact numbers.

Cholinesterase (Equus caballus, UniProt P81908), sequence (P81908 whole entry): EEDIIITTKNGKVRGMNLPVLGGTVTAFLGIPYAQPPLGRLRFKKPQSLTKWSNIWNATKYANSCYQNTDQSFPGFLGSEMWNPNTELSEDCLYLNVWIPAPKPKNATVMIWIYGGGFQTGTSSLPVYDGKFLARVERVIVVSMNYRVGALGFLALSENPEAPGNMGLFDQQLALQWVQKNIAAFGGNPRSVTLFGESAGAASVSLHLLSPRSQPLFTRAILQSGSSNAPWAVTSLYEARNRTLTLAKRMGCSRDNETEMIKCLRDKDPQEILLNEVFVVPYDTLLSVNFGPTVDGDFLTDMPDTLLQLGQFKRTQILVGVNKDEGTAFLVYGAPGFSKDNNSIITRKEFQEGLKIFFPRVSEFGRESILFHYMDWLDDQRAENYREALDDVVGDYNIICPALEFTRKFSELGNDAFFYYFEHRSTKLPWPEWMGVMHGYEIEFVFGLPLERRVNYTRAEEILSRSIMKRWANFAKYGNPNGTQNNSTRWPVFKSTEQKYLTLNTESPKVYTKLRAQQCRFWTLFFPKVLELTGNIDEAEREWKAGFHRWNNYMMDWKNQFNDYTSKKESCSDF

The target of the first data set is Cholinesterase (Equus caballus) (UniProt P81908). As to the kind of experiment: Inhibition of equine serum BChE at 10 uM using butyrylthiocholine iodide as substrate preincubated for 5 mins followed by substrate addition and measured after 2 mins by DTNB-reagent based Ellman's method relative to control. The note with it: time 7.0 min. In outline: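 Ellman method with equine BChE at 2.5 units/mL in pH 8.0 phosphate buffer with DTNB. Preincubation 5 min at room temperature, then butyrylthiocholine iodide (0.075 M solution) added; absorbance at 412 nm after 2 min. Ethanol sample gives 100% activity. Triplicates, at least three runs.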
Cholinesterase (Equus caballus), sequence (P81908 whole entry): as above
(In general: Ellman's reagent forms a yellow product with free thiols.)
For `Nc1ccccc1-c1nc2ccccc2n1CC(=O)Nc1ccc2ncccc2c1`, the inhibition (in general, the percentage by which the read-out fell short of the control) is below 50%.
Same read-out and setting: in the case of `Nc1nonc1-c1nc2ccccc2n1CC(=O)Nc1ccc(-c2ccccc2)cc1` it was below 50%; in that of `Nc1nonc1-c1nc2ccccc2n1CC(=O)Nc1ccc(Br)cc1`, below 50%; in that of `O=C(Cn1c(-c2ccoc2)nc2ccccc21)Nc1ccc2ncccc2c1`, below 50%.
The same measure, in the same setting: as for `Nc1ccc(NC(=O)Cn2c(-c3nonc3N)nc3ccccc32)cc1`, the figure is below 50%; as for `COc1ccc(NC(=O)Cn2c(-c3nonc3N)nc3ccccc32)cc1`, below 50%.
Same read-out and setting: as for `O=C(Cn1c(-c2ccccc2[N+](=O)[O-])nc2ccccc21)Nc1ccc2ncccc2c1`, the figure is below 50%; as for `O=C(Cn1c(-c2ccccc2)nc2ccccc21)Nc1ccc2ncccc2c1`, below 50%.
Turning to `Nc1nonc1-c1nc2ccccc2n1CC(=O)Nc1ccc(Cl)cc1`, the inhibition is below 50%.
On the same count and under the same terms, as for `Nc1nonc1-c1nc2ccccc2n1CCCCC(=O)Nc1ccc2ncccc2c1`, the figure is below 50%.

The next data set addresses Cholinesterase (Equus caballus, UniProt P81908). Kind of data set: Inhibition of equine serum BChE using butyrylthiocholine iodide as substrate preincubated for 5 mins followed by substrate addition and measured after 2 mins by DTNB-reagent based Ellman's method.
Details: not given
In the case of `Nc1nonc1-c1nc2ccccc2n1CC(=O)Nc1ccc([N+](=O)[O-])cc1`, the pIC50 (usually the IC50 on a negative log10 scale, so that one unit is a factor of ten) is 7.52.
For `Cc1cc2nc(-c3nonc3N)n(CC(=O)Nc3ccc4ncccc4c3)c2cc1C`, the negative logarithm of the IC50 (pIC50) is 4.95.
`COc1cc(NC(=O)Cn2c(-c3nonc3N)nc3ccccc32)cc(OC)c1OC` had a pIC50 of 5.18.
On the same count and under the same terms, as for `Nc1nonc1-c1nc2ccccc2n1CC(=O)Nc1ccc2ccccc2n1`, the figure is 6.29; as for `COC(=O)c1cccc(NC(=O)Cn2c(-c3nonc3N)nc3ccccc32)c1`, 7.57; as for `N#Cc1cccc(NC(=O)Cn2c(-c3nonc3N)nc3ccccc32)c1`, 7.29.
The same measure, in the same setting: as for `Nc1nonc1-c1nc2ccccc2n1CC(=O)Nc1ccc2c(c1)OCO2`, the figure is 5.66; as for `Nc1nonc1-c1nc2ccccc2n1CCC(=O)Nc1ccc2ncccc2c1`, 6.60; as for `Nc1nonc1-c1nc2ccccc2n1CC(=O)Nc1ccnc2ccccc12`, 7.29.
Still for that read-out and setting: in the case of `Cc1cc2nc(-c3nonc3N)n(CC(=O)Nc3cnc4ccccc4c3)c2cc1C` it was 4.54.
With `Nc1nonc1-c1nc2ccccc2n1CC(=O)Nc1cccc(Cl)c1`, the pIC50 is 7.48.
Same read-out and setting: in the case of `COc1cccc(NC(=O)Cn2c(-c3nonc3N)nc3ccccc32)c1` it was 5.77; in that of `Cc1cc2nc(-c3nonc3N)n(CC(=O)Nc3cccc4ccccc34)c2cc1C`, 6.97.
Compound `Nc1nonc1-c1nc2ccccc2n1CC(=O)Nc1cccc(Br)c1` gave a negative-log IC50 (pIC50) of 7.08.
The same measure, in the same setting: in the case of `CC(=O)c1ccc(NC(=O)Cn2c(-c3nonc3N)nc3ccccc32)cc1` it was 5.64; in that of `Cc1cccc(NC(=O)Cn2c(-c3nonc3N)nc3ccccc32)c1C`, 6.49; in that of `Nc1nonc1-c1nc2ccccc2n1CC(=O)Nc1cccc(F)c1F`, 6.57.
`Nc1nonc1-c1nc2ccccc2n1CC(=O)Nc1cccc2ncccc12` gave a pIC50 of 6.04.
On to `Nc1nonc1-c1nc2ccccc2n1CC(=O)Nc1cccc(F)c1`, for which the pIC50 was 5.98.
In turn, `CC(=O)Nc1cccc(NC(=O)Cn2c(-c3nonc3N)nc3ccccc32)c1` had a negative-log IC50 (pIC50) of 5.95.
Still for that read-out and setting: in the case of `Nc1nonc1-c1nc2ccccc2n1CC(=O)Nc1ccc2ncccc2c1` it was 6.15; in that of `CC(=O)c1cccc(NC(=O)Cn2c(-c3nonc3N)nc3ccccc32)c1`, 6.72; in that of `Nc1nonc1-c1nc2ccccc2n1CC(=O)Nc1ccccc1`, 5.53.
Same read-out and setting: as for `Nc1nonc1-c1nc2ccccc2n1CC(=O)Nc1ccccc1Cl`, the figure is 5.56; as for `Cc1cccc(NC(=O)Cn2c(-c3nonc3N)nc3ccccc32)c1`, 6.63; as for `COC(=O)c1ccc(NC(=O)Cn2c(-c3nonc3N)nc3ccccc32)cc1`, 5.27.
Same read-out and setting: as for `CC(=O)Nc1ccc(NC(=O)Cn2c(-c3nonc3N)nc3ccccc32)cc1`, the figure is 5.18; as for `Nc1nonc1-c1nc2ccccc2n1CC(=O)Nc1ccccc1F`, 6.91.
`Cc1ccc(NC(=O)Cn2c(-c3nonc3N)nc3ccccc32)cc1` had a pIC50 of 4.99.
On the same count and under the same terms, as for `Nc1nonc1-c1nc2ccccc2n1CC(=O)Nc1ccc2ccccc2c1`, the figure is 3.45.

A further data set deals with Cholinesterase (Homo sapiens, UniProt P06276). As to the kind of experiment: Inhibition of human serum BChE using butyrylthiocholine iodide as substrate preincubated for 20 mins followed by substrate addition and measured after 2 mins by DTNB-reagent based Ellman's method.
Cholinesterase (Homo sapiens, UniProt P06276), sequence (P06276 whole entry): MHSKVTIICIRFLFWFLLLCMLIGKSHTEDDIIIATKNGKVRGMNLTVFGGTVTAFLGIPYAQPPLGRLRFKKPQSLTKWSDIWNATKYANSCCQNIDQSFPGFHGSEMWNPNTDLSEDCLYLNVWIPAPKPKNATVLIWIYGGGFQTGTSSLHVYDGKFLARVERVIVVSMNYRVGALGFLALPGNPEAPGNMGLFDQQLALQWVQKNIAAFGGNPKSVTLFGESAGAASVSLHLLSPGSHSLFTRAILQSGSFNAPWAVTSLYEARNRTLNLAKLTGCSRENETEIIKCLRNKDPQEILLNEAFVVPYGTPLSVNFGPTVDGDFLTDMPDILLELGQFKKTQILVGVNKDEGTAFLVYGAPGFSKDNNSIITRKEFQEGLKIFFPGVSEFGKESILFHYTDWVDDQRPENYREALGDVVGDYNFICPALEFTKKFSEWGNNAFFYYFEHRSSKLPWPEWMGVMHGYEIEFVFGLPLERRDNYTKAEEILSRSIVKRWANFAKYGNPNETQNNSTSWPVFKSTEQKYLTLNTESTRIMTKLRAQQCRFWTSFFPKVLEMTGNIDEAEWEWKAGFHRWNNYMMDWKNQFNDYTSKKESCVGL
Details: not given
An outline of the steps: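 hBChE at 0.015 units/mL with DTNB in phosphate buffer pH 8.0, preincubated 20 min at room temperature with at least six concentrations (10⁻⁴−10⁻⁹). Butyrylthiocholine iodide (0.075 M solution) added; A412 read after 2 min at 25 °C. IC50 from % activity vs log concentration; triplicates in at least three runs.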
Regarding `Nc1nonc1-c1nc2ccccc2n1CC(=O)Nc1ccc([N+](=O)[O-])cc1`, the pIC50 is 7.10.
The same measure, in the same setting: as for `COC(=O)c1cccc(NC(=O)Cn2c(-c3nonc3N)nc3ccccc32)c1`, the figure is 6.74; as for `N#Cc1cccc(NC(=O)Cn2c(-c3nonc3N)nc3ccccc32)c1`, 6.60; as for `Nc1nonc1-c1nc2ccccc2n1CC(=O)Nc1ccnc2ccccc12`, 6.67.
The compound `Nc1nonc1-c1nc2ccccc2n1CC(=O)Nc1cccc(Cl)c1` had a pIC50 of 6.89.
Same read-out and setting: as for `Nc1nonc1-c1nc2ccccc2n1CC(=O)Nc1cccc(Br)c1`, the figure is 6.67.

Test system in the next data set: not listed separately
As to the kind of experiment: Toxicity in ICR mouse assessed as increase in body weight administered for 14 days and measured daily. The conditions noted are these: in vivo, 15 mg/kg, 336 h.
In the case of `COc1cc2c(cc1OC)C(=O)C(CC1CCN(Cc3ccccc3)CC1)C2` (configuration not stated) [DONEPEZIL], the Activity entry is reported as “Toxic”.
